Calls of active or inactive are those of the source.
Experiments:
[1] = molecular target: T1, Cannabinoid receptor 1 (Homo sapiens, UniProt P21554); assay: Displacement of [3H]CP55940 from human CB1 receptor expressed in HEK293 cells after 1 hr by liquid scintillation spectrophotometry; assay type: cell-based
Method in brief: (§1)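 Membranes (50 µg) from HEK-293 cells stably expressing human CB1, cultured in DMEM/10% FBS. Incubated with 0.5 nM [3H]CP55,940 and test compound at 1 nM–10 µM in buffer with BSA (5 mg/mL), 1 h at 30 °C. Nonspecific binding defined with excess unlabelled CP55,940. Filtered through GF/B, then scintillation counting.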

[2] = molecular target: Cannabinoid receptor 2 (Homo sapiens, UniProt P34972); assay: Displacement of [3H]CP55940 from human CB2 receptor expressed in CHO cells after 1 hr by liquid scintillation spectrophotometry; assay type: cell-based
Chain of Cannabinoid receptor 2 (P34972 whole entry): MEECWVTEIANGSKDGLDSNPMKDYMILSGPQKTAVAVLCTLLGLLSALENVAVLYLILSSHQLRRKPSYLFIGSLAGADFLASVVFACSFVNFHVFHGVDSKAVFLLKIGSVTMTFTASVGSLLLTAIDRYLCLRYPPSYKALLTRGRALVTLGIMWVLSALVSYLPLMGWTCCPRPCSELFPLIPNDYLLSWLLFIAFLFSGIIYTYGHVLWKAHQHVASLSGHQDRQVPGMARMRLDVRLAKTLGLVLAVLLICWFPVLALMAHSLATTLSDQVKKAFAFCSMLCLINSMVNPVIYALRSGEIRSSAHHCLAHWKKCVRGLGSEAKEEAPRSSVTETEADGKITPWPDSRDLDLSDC
Method in brief: as §1, with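 “CHO” for “HEK-293”, “CB2,” for “CB1,”, “fetal calf serum.” for “FBS.”, “µM” for “µM in buffer”, “GF/B filtration,” for “Filtered through GF/B,”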

[3] = species: Homo sapiens; assay: Selectivity ratio of Ki for human CB1 receptor to Ki for human CB2 receptor
[4] = system: Mus musculus; assay: Locomotor activity in iv dosed Harlan ICR mouse from 5 to 15 mins by spontaneous locomotor activity test; assay type: functional
[5] = system: Mus musculus; assay: Antinociceptive activity in iv dosed Harlan ICR mouse assessed as latency to heat-induced tail flicking at 20 mins; assay type: functional
Method in brief: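 Male ICR mice, 18–25 g, n = 6 per dose. Multiple doses iv by tail vein in emulphor–ethanol–saline 1:1:18. Tail-flick latency at 20 min, 10 s cutoff, expressed as %MPE.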

[6] = system: Mus musculus; assay: Hypothermic activity in iv dosed Harlan ICR mouse assessed as change in rectal temperature at 30 mins; assay type: functional; conditions: 0.5 h
[7] = system: Mus musculus; assay: Induction of catalepsy in iv dosed Harlan ICR mouse at 40 mins measured for 5 mins by ring immobility test; assay type: functional
[8] = system: Mus musculus; assay: Locomotor activity in Harlan ICR mouse assessed as inhibition of activity level at 77 umol/kg, iv from 5 to 15 mins by spontaneous locomotor activity test relative to vehicle treated control; assay type: functional
Method in brief: (§2)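 Male ICR mice, n = 6 per dose, single probe dose iv in emulphor–ethanol–saline 1:1:18. Photocell beam interruptions recorded over 10 min, at 5–15 min after dosing. Result given as % inhibition relative to the vehicle group.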

[9] = system: Mus musculus; assay: Antinociceptive activity in Harlan ICR mouse assessed as latency to heat-induced tail flicking at 77 umol/kg, iv at 20 mins relative to control; assay type: functional
[10] = system: Mus musculus; assay: Hypothermic activity in Harlan ICR mouse assessed as change in rectal temperature at 77 umol/kg, iv at 30 mins; assay type: functional
Method in brief: (§3)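 Male ICR mice, n = 6 per dose. Single probe dose iv in emulphor–ethanol–saline 1:1:18. Rectal temperature taken with a thermistor probe at 25 mm depth before dosing and at 30 min. Result given as change from pre-injection value (°C).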

[11] = system: Mus musculus; assay: Induction of catalepsy in Harlan ICR mouse at 77 umol/kg, iv at 40 mins measured for 5 mins by ring immobility test; assay type: functional
Method in brief: (§4)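 Male ICR mice given a single iv probe dose in emulphor–ethanol–saline 1:1:18. At 40 min placed on a 5.5 cm ring raised 16 cm and observed for 5 min by blinded raters. Up to 5 escapes allowed; mice escaping before 2.5 min excluded. Immobility index = time motionless / 300 s × 100.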

[12] = system: Mus musculus; assay: Locomotor activity in Harlan ICR mouse assessed as inhibition of activity level at 83 umol/kg, iv from 5 to 15 mins by spontaneous locomotor activity test relative to vehicle treated control; assay type: functional; method in brief: as §2
[13] = system: Mus musculus; assay: Antinociceptive activity in Harlan ICR mouse assessed as latency to heat-induced tail flicking at 83 umol/kg, iv at 20 mins relative to control; assay type: functional
[14] = system: Mus musculus; assay: Hypothermic activity in Harlan ICR mouse assessed as change in rectal temperature at 83 umol/kg, iv at 30 mins; assay type: functional; method in brief: as §3
[15] = system: Mus musculus; assay: Induction of catalepsy in Harlan ICR mouse at 83 umol/kg, iv at 40 mins measured for 5 mins by ring immobility test; assay type: functional; method in brief: as §4
[16] = system: Mus musculus; assay: Locomotor activity in Harlan ICR mouse assessed as inhibition of activity level at 86 umol/kg, iv from 5 to 15 mins by spontaneous locomotor activity test relative to vehicle treated control; assay type: functional; method in brief: as §2
[17] = system: Mus musculus; assay: Antinociceptive activity in Harlan ICR mouse assessed as latency to heat-induced tail flicking at 86 umol/kg, iv at 20 mins relative to control; assay type: functional
[18] = system: Mus musculus; assay: Hypothermic activity in Harlan ICR mouse assessed as change in rectal temperature at 86 umol/kg, iv at 30 mins; assay type: functional, organism-based; method in brief: as §3
[19] = molecular target: T1, Cannabinoid receptor 1; assay: Activation of human CB1 receptor expressed in HEK293 cells assessed as [35S]GTPgamma binding after 90 mins by liquid scintillation spectrophotometry; assay type: functional, cell-based
Method in brief: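 Membranes from HEK-293 cells stably expressing human CB1, pelleted at 50,000g and taken up in Tris-HCl pH 7.4 with MgCl2, EGTA and NaCl. 10 µg protein with BSA, 20 µM GDP, 0.1 nM [35S]GTPγS and graded test concentrations, 90 min at 30 °C. 2 µM CP55,940 run as internal standard; basal without agonist, nonspecific with 10 µM GTPγS. Filtration, then scintillation counting.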

T1 sequence (P21554 whole entry): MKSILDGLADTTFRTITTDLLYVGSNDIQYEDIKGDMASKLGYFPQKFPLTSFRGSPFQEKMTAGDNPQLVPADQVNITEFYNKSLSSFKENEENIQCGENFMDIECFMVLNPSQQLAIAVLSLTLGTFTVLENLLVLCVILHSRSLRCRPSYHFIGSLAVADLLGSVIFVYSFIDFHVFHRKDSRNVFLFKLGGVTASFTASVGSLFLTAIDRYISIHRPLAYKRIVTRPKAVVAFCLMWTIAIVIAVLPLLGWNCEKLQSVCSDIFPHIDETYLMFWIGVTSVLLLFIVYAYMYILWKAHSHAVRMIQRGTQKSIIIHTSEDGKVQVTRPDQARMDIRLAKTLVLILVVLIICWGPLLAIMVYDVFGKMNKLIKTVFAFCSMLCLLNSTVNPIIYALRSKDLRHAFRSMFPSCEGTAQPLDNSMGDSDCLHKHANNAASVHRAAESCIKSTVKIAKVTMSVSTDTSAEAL

| Structure (SMILES) | Ki [1] [nM] | Ki [2] [nM] | Ratio Ki [3] | ED50 [4] [µmol/kg] | ED50 [5] [µmol/kg] | ED50 [6] [µmol/kg] | ED50 [7] [µmol/kg] | other results |
| --- | --- | --- | --- | --- | --- | --- | --- | --- |
| CCCCCn1cc(C(=O)c2cccc3cccc(I)c23)c2ccccc21 | 73 | 3.3 | 22 | 1.8 | 1.3 | 6.4 | 3.6 |  |
| CCCCCn1c(C)c(C(=O)c2ccc(Br)c3ccccc23)c2ccccc21 | 14 | 2.8 | 5 |  |  |  |  |  |
| CCCCCn1c(C)c(C(=O)c2ccc(F)c3ccccc23)c2ccccc21 | 14 | 2.2 | 6 | 0.38 | 0.48 | 0.54 | 0.99 |  |
| CCCn1cc(C(=O)c2ccc(Br)c3ccccc23)c2ccccc21 | 161 | 27 | 6 |  |  |  |  | inhibition in vivo at 77 µmol/kg [8]: 71%; Activity [9]: 75%; Activity [10]: -3.9%; Activity [11]: 26% |
| CCCCCn1c(C)c(C(=O)c2ccc(I)c3ccccc23)c2ccccc21 | 14 | 2.1 | 7 | 1.1 | 2.5 | 2.6 | 2.5 |  |
| CCCn1c(C)c(C(=O)c2ccc(Cl)c3ccccc23)c2ccccc21 | 187 | 22 | 9 |  |  |  |  | inhibition in vivo at 83 µmol/kg [12]: 70%; Activity [13]: 100%; Activity [14]: -5.4%; Activity [15]: 70% |
| CCCn1cc(C(=O)c2cccc3cccc(Cl)c23)c2ccccc21 | 642 | 134 | 4.8 |  |  |  |  | inhibition in vivo at 86 µmol/kg [16]: 68%; Activity [17]: 72%; Activity [18]: inactive |
| C=C1CC[C@@H]2[C@@H](C1)c1ccc(C(C)(C)CCCCCC)cc1OC2(C)C |  |  |  |  |  |  |  | Activity [19]: inactive |
| Cc1c(C(=O)c2cccc3ccccc23)c2cccc3c2n1[C@H](CN1CCOCC1)CO3 [WIN-552122] |  |  |  | 0.23 | 0.94 |  |  |  |
| CCCCCn1cc(C(=O)c2ccc(Br)c3ccccc23)c2ccccc21 | 1.2 | 1.1 | 1 |  |  |  |  |  |
| CCCCCn1c(C)c(C(=O)c2ccc(Cl)c3ccccc23)c2ccccc21 | 8.9 | 2.3 | 4 |  |  |  |  | inhibition in vivo at 77 µmol/kg [8]: 94%; Activity [9]: 100%; Activity [10]: -6.4%; Activity [11]: 88% |
| CCCCCn1cc(C(=O)c2ccc(I)c3ccccc23)c2ccccc21 | 2.5 | 1.3 | 2 | 0.3 | 0.45 | 0.19 | 0.38 |  |
| CCCCCc1cc(O)c2c(c1)OC(C)(C)[C@@H]1CCC(C)=C[C@@H]21 [DRONABINOL] |  |  |  | 3.2 |  |  |  |  |

Source: ChEMBL document CHEMBL2203189, “Synthesis and pharmacology of 1-alkyl-3-(1-naphthoyl)indoles: steric and electronic effects of 4- and 8-halogenated naphthoyl substituents” (Bioorg Med Chem, 2012)
